# Assay results from different studies.
# Each line is one published result; the experiments were not run side by side.
# Target: Casein kinase I isoform alpha (CSNK1A1, Homo sapiens, UniProt P48729)
SMILES,test,conditions,remaining binding [%]
c1cncc(-c2cccc(Nc3nccc(NC4CCCCC4)n3)c2)c1,"binding, competition with immobilised ligand",10 µM,71
CNCc1ccccc1-c1csc([C@H](C)Nc2nc(C)nc3cc(OC)c(OC)cc23)c1,"cell-free assay, competition with immobilised ligand",1 µM,74
COc1ccnn2ncc(-c3ccnc(N(C)C)n3)c12,binding,1 µM,55
CS(=O)(=O)c1cc(C2(NC(=O)c3cncc4c3cnn4-c3ccc(F)cc3)CC2)ccn1,"cell-free assay, competition with immobilised ligand",1 µM,96
O=C(NCCCN1CCOCC1)c1ccc(Nc2ncc(Cl)c(-c3ccc(Cl)s3)n2)cc1,"binding, competition with immobilised ligand",1 µM,100
O=C(N1CCS(=O)(=O)CC1)N1C[C@H](c2ccc(OC(F)(F)F)cc2)C[C@H](c2nc(C3CC3)no2)C1,"cell-free assay, competition with immobilised ligand",1 µM,100
O=C(c1ccc(Nc2nccc(-c3cc4ccccc4s3)n2)cc1)N1CCC(N2CCCC2)CC1,"binding, competition with immobilised ligand",1 µM,78
COc1cnc(Nc2cccc(S(N)(=O)=O)c2)nc1N1CCN(c2ccccc2)CC1,"binding, competition with immobilised ligand",1 µM,93
O=C(c1ccc(Nc2ncc(Cl)c(-c3cc4ccccc4s3)n2)cc1)N1CCC(N2CCCC2)CC1,"binding, competition with immobilised ligand",1 µM,67
CN(C)c1nccc(-c2cnc3ncccn23)n1,binding,1 µM,36
COc1ncc2cc3ccccc3nc2c1C#N,"cell-free assay, competition with immobilised ligand",5 µM,97
CNC(=O)Nc1ccc2c(c1)CC[C@@]21OC(=O)N(CC(=O)N(Cc2ccc(F)cc2)[C@@H](C)C(F)(F)F)C1=O,"cell-free assay, competition with immobilised ligand",1 µM,93
CN(C)c1nccc(-c2cnn3ncccc23)n1,binding,1 µM,60
Cc1cc(C)c(-n2ccn3nc(-c4cccnc4)cc23)cc1NC(=O)c1cc(C#N)cc(S(F)(F)(F)(F)F)c1,"cell-free assay, competition with immobilised ligand",0.1 µM,67
CN(c1nccc(-c2cnn3ncccc23)n1)C1CC1,binding,1 µM,88
C=CC(=O)N1CCC(C(=O)NCC(=O)N2CCN(c3nc(-c4cnc(N)nc4C(F)F)nc(N4CCOCC4)n3)CC2)CC1,"binding, competition with immobilised ligand",1 µM,89
N[C@@H]1CCN(c2nccc(-c3cnn4ncccc34)n2)C1,binding,1 µM,12
CCN1CCN(Cc2ccc(C(=O)Nc3ccc(C)c(Oc4ccc5c(c4)CC(=O)N5)c3)cc2C(F)(F)F)CC1,"binding, competition with immobilised ligand",1 µM,100
c1cnn2ncc(-c3ccnc(N4CCC45COC5)n3)c2c1,binding,1 µM,14
O=C(Nc1c[nH]nc1C(=O)NC1CCNCC1)c1cc(F)cc(F)c1,"binding, competition with immobilised ligand",1 µM,75
CS(=O)(=O)N1CCCC(NC(=O)[C@H](CCC2CCCCC2)NC(=O)c2ccc(CNc3ncnc4c3nnn4-c3ccccc3)cc2)C1 (stereo partly shown),"cell-free assay, competition with immobilised ligand",0.1 µM,99
C[C@@H]1CCN(c2nccc(-c3cnn4ncccc34)n2)C1,binding,1 µM,61
